# Measured values: ChEMBL document CHEMBL1123705, “Antitumor agents. 86. Synthesis and cytotoxicity of alpha-methylene-gamma-lactone-bearing purines” (1987)
# Experiments:
# Type in all cases: functional
# KB = assay: Compound was tested for its antitumor activity and the cytotoxicity against KB human carcinoma of the nasopharynx screen; details: read-out: ED50 (the source's name)
# In short: (§1)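 Run per the NIH cytotoxicity protocol. Viable cells were counted by trypan blue exclusion and expressed as a percentage of the 0.05% Tween 80–water control. ED₅₀ was estimated from a semilog plot against drug concentration.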
# P388 = assay: Compound was tested for its antitumor activity and the cytotoxicity against P-388 lymphocytic leukemia screen; details: Mus musculus, read-out: ED50 (the source's name); in short: as §1
# L1210 = assay: Compound was tested for its antitumor activity and the cytotoxicity against L1210 lymphoid leukemia screen; details: Mus musculus, read-out: ED50 (the source's name); in short: as §1
Structure (SMILES),EC50 (KB) [µg/mL],EC50 (P388) [µg/mL],EC50 (L1210) [µg/mL]
C=C1CC(C)(Cn2c(N)nc3ncnc-3c2O)OC1=O (stereo unspecified),> 10,> 20,1.3
C=C1CC(C)(Cn2cnc3c(N)ncnc32)OC1=O (stereo unspecified),5,> 20,0.3
C=C1CC(C)(Cn2cnc3c(O)ncnc32)OC1=O (stereo unspecified),> 10,> 20,2
COc1cc([C@@H]2c3cc4c(cc3[C@@H](O[C@@H]3O[C@@H]5CO[C@@H](C)O[C@H]5[C@H](O)[C@H]3O)[C@H]3COC(=O)[C@H]23)OCO4)cc(OC)c1O [ETOPOSIDE],,1.71,1.58
